Data set [1] in a line: Half life in iv dosed rhesus monkey. The data set is classed as ADME, organism-based, Macaca mulatta. Particulars: in vivo.
Data set [2] can be described thus: Metabolic stability in dog liver microsomes assessed as compound remaining after 45 mins. The data set is classed as ADME, Canis lupus familiaris, Microsome. Conditions: read-out: Stability. For orientation: Microsomes from liver hold many membrane-bound enzymes, among them those of drug oxidation.
The nature of data set [3]: Oral bioavailability rat. The data set is classed as ADME, organism-based. Particulars: in vivo.
Data set [4] in a line: Metabolic stability in human liver microsomes assessed as compound remaining after 45 mins. The data set is classed as ADME, Microsome. Conditions: read-out: Stability.
Data set [5] can be described thus: Solubility of the compound at pH < 5.2. The data set is classed as physicochemical.
Data set [6] addresses T1, Beta-1 adrenergic receptor (Homo sapiens, UniProt P08588). The data set can be described thus: Binding affinity to human beta1 adrenergic receptor.
The nature of data set [7]: (§1) Half life in iv dosed dog. The data set is classed as ADME, organism-based, Canis lupus familiaris. Particulars: in vivo.
Another data set deals with Cytochrome P450 3A4 (Homo sapiens, UniProt P08684). The data set can be described thus: Inhibition of CYP3A4. The data set is classed as ADME.
Chain of Cytochrome P450 3A4 (P08684 whole entry): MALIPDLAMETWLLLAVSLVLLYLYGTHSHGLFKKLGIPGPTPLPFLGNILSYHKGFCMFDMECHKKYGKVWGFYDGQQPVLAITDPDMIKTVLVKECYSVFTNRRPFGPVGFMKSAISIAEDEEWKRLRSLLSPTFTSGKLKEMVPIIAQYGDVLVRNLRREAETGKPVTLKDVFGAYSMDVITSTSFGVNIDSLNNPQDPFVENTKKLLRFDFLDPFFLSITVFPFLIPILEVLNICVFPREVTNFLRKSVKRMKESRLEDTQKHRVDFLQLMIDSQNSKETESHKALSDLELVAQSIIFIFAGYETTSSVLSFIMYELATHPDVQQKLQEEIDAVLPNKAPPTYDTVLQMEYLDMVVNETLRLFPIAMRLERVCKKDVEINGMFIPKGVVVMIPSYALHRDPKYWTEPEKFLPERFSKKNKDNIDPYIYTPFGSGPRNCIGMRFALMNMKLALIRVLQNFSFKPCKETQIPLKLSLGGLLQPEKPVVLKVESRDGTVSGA
Data set [8] has as its target Voltage-gated inwardly rectifying potassium channel KCNH2 (Homo sapiens, UniProt Q12809). The data set can be described thus: Inhibition of human ERG.
A short description of data set [9]: Volume of distribution in dog. The data set is classed as ADME, organism-based, Canis lupus familiaris. Conditions: in vivo.
In data set [10] the target is T1, Beta-1 adrenergic receptor. Nature of the data set: Agonist activity at human beta1 adrenergic receptor. The data set is classed as functional.
For another data set, the target named is T2, Cytochrome P450 2C8 (Homo sapiens, UniProt P10632).
T2 sequence (P10632 whole entry): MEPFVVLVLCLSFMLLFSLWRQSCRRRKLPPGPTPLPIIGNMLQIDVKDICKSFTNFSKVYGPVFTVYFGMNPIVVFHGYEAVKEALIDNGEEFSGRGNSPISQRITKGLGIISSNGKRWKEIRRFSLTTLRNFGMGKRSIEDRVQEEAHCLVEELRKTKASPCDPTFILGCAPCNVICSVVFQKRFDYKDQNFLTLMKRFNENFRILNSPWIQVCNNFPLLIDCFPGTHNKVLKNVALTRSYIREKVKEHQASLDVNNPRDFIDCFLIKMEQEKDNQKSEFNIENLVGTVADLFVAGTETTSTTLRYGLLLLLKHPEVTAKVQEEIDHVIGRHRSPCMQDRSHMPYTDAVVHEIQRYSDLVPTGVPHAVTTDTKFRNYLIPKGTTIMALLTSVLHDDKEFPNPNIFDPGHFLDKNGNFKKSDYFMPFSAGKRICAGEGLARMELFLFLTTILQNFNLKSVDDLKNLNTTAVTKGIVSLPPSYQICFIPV
The data set can be described thus: Inhibition of CYP2C8. The data set is classed as ADME.

The nature of data set [11]: Metabolic stability in rhesus monkey liver microsomes assessed as compound remaining after 45 mins. The data set is classed as ADME, Macaca mulatta, Microsome. Conditions: read-out: Stability.
A short description of data set [12]: Volume of distribution in rat. The data set is classed as ADME, organism-based. Conditions: in vivo.
A short description of data set [13]: Metabolic stability in rat liver microsomes assessed as compound remaining after 45 mins. The data set is classed as ADME, Microsome. Conditions: read-out: Stability.
In data set [14] the target is T3, Beta-2 adrenergic receptor (Homo sapiens, UniProt P07550). Nature of the data set: Agonist activity at human beta2 adrenergic receptor. The data set is classed as functional.
T3 sequence (P07550 whole entry): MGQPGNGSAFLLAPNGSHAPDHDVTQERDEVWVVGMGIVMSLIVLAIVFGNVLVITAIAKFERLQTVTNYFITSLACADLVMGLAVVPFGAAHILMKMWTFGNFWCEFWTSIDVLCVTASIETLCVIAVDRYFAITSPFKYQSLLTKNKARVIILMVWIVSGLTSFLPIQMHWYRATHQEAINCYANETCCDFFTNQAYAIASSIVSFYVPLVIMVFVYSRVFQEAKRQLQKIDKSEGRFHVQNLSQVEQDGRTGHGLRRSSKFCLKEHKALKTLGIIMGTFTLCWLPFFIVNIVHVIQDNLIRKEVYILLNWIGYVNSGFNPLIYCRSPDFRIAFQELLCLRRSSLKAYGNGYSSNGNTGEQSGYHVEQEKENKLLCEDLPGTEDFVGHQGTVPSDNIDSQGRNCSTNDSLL
The nature of data set [15]: Solubility of the compound at pH 7.4. Particulars: buffer. The data set is classed as physicochemical.
For another data set, the target named is Nav1.5 (Homo sapiens, UniProt Q14524). Nature of the data set: Inhibition of human Nav1.5 at 30 uM.
Chain of Nav1.5 (Q14524 whole entry): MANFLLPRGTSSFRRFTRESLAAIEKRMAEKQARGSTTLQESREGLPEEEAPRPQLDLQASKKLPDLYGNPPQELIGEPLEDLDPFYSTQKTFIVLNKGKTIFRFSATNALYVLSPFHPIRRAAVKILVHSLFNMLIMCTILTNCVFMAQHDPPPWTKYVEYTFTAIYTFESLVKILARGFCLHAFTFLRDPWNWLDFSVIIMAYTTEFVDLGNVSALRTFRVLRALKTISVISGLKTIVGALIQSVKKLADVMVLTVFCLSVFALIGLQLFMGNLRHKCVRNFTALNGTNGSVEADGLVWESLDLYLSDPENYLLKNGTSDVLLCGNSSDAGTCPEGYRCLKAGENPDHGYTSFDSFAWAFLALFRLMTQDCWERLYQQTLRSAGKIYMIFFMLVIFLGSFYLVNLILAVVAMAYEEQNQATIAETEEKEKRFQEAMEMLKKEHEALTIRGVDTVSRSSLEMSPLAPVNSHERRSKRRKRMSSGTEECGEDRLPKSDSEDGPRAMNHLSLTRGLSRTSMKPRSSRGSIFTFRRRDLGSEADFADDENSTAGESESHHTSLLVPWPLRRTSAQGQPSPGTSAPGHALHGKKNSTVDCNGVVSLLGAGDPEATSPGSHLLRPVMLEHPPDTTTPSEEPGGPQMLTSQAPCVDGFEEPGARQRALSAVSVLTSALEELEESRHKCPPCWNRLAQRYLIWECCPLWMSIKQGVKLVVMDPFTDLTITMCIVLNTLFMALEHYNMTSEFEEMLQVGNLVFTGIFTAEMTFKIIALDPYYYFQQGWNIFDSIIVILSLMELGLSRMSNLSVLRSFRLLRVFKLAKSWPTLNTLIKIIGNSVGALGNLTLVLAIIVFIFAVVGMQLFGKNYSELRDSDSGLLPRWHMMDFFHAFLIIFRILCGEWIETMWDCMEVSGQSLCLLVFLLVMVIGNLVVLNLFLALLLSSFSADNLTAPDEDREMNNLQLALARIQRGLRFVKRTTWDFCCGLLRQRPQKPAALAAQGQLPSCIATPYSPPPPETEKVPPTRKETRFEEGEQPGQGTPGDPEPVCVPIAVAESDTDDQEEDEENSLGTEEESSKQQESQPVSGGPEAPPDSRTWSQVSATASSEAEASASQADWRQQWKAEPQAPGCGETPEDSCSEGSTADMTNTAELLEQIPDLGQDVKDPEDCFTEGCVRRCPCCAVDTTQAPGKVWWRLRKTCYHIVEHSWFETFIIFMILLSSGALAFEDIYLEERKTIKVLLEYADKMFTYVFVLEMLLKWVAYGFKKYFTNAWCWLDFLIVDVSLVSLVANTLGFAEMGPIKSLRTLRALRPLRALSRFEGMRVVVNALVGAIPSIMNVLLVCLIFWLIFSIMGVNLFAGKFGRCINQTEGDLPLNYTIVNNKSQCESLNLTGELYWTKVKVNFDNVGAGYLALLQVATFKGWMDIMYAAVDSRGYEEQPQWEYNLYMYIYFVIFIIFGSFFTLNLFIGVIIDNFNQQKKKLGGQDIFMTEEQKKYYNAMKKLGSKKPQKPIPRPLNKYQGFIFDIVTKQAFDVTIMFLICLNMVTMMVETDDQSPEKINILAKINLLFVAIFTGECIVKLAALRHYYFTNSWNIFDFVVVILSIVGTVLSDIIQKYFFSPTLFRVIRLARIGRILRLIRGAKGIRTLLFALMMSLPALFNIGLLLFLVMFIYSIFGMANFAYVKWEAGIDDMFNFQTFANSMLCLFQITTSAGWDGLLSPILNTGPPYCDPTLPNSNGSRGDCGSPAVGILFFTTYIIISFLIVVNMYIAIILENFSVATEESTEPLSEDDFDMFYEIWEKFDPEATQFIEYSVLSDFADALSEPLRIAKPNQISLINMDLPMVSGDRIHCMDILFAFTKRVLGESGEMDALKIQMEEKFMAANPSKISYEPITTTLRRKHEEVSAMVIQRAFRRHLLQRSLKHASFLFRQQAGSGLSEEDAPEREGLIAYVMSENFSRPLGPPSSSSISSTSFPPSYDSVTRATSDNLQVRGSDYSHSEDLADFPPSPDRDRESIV
For another data set, the target named is Cytochrome P450 2D6 (Homo sapiens, UniProt P10635). Nature of the data set: Inhibition of CYP2D6. The data set is classed as ADME.
Chain of Cytochrome P450 2D6 (P10635 whole entry): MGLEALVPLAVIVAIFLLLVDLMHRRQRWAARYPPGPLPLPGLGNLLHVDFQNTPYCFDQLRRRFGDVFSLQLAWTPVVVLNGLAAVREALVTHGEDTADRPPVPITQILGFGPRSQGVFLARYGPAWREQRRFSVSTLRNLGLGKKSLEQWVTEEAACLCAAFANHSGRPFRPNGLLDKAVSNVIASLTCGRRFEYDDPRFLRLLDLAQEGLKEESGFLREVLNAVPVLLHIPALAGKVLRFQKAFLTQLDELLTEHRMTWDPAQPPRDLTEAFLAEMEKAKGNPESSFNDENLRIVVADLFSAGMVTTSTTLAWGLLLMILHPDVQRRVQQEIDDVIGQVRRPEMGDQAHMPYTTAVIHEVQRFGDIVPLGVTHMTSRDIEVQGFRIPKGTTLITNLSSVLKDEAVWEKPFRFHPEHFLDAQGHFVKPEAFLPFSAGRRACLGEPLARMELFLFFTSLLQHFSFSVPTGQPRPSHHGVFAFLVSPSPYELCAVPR
For data set [16], the target named is T3, Beta-2 adrenergic receptor. The data set can be described thus: Binding affinity to human beta2 adrenergic receptor.
A short description of data set [17]: Mutagenic activity in Salmonella Typhimurium by AMES test in presence of S9 fraction. The data set is classed as toxicity. Conditions: salmonella enterica subsp. enterica serovar typhimurium, in the assay text read “5-fluorouracil forward mutation assay” for “AMES test”.
Data set [18] in a line: Half life in iv dosed rat. The data set is classed as ADME, organism-based. Conditions: in vivo.
The nature of data set [19]: Plasma clearance in iv dosed rhesus monkey. The data set is classed as ADME, organism-based, Macaca mulatta.
Data set [20] can be described thus: Oral bioavailability in rhesus monkey. The data set is classed as ADME, organism-based, Macaca mulatta. Conditions: in vivo.
Data set [21] is described as follows: Oral bioavailability in dog. The data set is classed as ADME, organism-based, Canis lupus familiaris. Particulars: in vivo.
Data set [22] is described as follows: Volume of distribution in rhesus monkey. The data set is classed as ADME, organism-based, Macaca mulatta. Conditions: in vivo.
Data set [23] can be described thus: Plasma clearance in iv dosed dog. The data set is classed as ADME, organism-based, Canis lupus familiaris.
Data set [24] deals with T4, Beta-3 adrenergic receptor (Homo sapiens, UniProt P13945). The data set can be described thus: Agonist activity at human beta3 adrenergic receptor relative to control. The data set is classed as functional.
Target sequence in this assay (P13945 whole entry, looked up): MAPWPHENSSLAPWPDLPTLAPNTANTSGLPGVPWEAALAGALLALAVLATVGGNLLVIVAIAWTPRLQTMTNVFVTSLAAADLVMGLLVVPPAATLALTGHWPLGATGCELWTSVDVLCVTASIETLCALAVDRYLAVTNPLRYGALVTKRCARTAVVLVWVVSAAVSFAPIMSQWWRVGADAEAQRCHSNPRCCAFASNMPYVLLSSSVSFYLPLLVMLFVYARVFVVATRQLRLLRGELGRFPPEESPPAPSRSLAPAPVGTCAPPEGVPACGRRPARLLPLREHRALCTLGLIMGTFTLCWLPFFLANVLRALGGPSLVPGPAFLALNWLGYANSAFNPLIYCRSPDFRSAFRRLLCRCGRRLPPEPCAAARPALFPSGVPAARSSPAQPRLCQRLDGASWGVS
For another data set, the target named is Cytochrome P450 2C9 (Homo sapiens, UniProt P11712). Nature of the data set: Inhibition of CYP2C9. The data set is classed as ADME.
Chain of Cytochrome P450 2C9 (P11712 whole entry): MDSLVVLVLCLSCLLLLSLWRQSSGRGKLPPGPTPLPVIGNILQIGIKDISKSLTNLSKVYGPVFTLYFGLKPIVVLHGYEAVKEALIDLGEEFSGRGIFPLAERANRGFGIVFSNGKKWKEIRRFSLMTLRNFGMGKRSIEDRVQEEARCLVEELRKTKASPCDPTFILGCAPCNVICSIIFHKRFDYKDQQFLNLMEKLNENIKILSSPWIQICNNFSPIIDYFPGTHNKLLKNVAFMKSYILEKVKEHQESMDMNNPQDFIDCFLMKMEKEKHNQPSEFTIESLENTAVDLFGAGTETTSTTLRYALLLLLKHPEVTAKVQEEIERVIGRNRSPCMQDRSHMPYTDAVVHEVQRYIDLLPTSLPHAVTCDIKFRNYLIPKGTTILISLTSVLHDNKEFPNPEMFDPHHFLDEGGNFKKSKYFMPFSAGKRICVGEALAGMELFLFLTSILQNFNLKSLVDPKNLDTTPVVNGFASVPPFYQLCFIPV
In data set [25] the target is T4, Beta-3 adrenergic receptor. Nature of the data set: Agonist activity at human beta3 adrenergic receptor. The data set is classed as functional.
Target sequence in this assay (P13945 whole entry): as the sequence (P13945 whole entry, looked up) above
The species entered for data set [26] is Homo sapiens. The data set can be described thus: Selectivity ratio of human beta3 adrenergic receptor to human beta2 adrenergic receptor.
For a further data set, the system named is Canis familiaris. The description is as §1. Conditions: in vivo. The data set is classed as ADME, organism-based, Canis lupus familiaris.
The species named for data set [27] is Homo sapiens. Nature of the data set: Selectivity ratio of human beta3 adrenergic receptor to human beta1 adrenergic receptor.
A short description of data set [28]: Mutagenic activity in Salmonella Typhimurium assessed as 2 fold increase of revertants at 30 to 600 ug/plate by AMES test relative to control in presence of S9 fraction. Conditions: salmonella enterica subsp. enterica serovar typhimurium, in the assay text read “30 to 6000 ug/plate” for “30 to 600 ug/plate”. The data set is classed as toxicity. An outline of the steps:
(§2)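 Ames microbial mutagenesis assay in bacterial strains, run with and without S-9 metabolic activation. A positive response was defined as a 2-fold or greater increase in revertants over the control.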

A short description of data set [29]: Mutagenic activity in Salmonella Typhimurium assessed as 2 fold increase of revertants at 30 to 600 ug/plate by AMES test relative to control in absence of S9 fraction. Conditions: salmonella enterica subsp. enterica serovar typhimurium, in the assay text read “30 to 6000 ug/plate” for “30 to 600 ug/plate”. The data set is classed as toxicity. An outline of the steps: as §2

In brackets after ≈: the same amount, converted by molar mass.

T1 sequence (P08588 whole entry): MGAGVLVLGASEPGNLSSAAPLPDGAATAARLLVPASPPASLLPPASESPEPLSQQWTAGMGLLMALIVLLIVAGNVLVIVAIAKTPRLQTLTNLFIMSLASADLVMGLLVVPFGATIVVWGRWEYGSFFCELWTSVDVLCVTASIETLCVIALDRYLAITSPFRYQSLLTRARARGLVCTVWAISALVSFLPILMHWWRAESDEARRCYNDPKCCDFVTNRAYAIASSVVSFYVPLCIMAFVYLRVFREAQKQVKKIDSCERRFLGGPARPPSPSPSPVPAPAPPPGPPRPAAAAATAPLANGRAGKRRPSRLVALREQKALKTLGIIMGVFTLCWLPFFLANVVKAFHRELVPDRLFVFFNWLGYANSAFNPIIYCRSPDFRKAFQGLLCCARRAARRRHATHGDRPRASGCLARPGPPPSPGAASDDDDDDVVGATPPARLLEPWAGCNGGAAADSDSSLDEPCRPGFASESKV

A word on the half-life: it is how long it takes for the measured level to halve. As usually defined, the bioavailability is the share of a dose that reaches the circulation, judged against a reference dose that is usually intravenous. A word on the solubility: it is the dissolved amount per volume that the medium holds. In general, IC50 refers to the concentration needed to halve the response being measured. One may read the Vd as a proportionality between amount in the body and measured concentration, not a real space. As a reminder, the inhibition is how much of the control response was suppressed. Broadly, the clearance is the volume of plasma or blood freed of the substance per unit of time. The EC50 is the concentration that produces a half-maximal response. Regarding `Nc1nc(CC(=O)Nc2ccc(C[C@@H]3CC[C@H]([C@H](O)c4ccccc4)N3)cc2)cs1`, the values for the half-life in data set [1], in data set [7] and in data set [18] were 9.9 h, 8.3 h and 7.7 h, respectively. The remaining at 0.75 h in data set [2] came to 23%; in data set [4], 40%; in data set [11], 77%; in data set [13], 13%. Further, the values for the bioavailability in data set [3], in [20] and in [21] were 12%, 14% and 18%, respectively. Also, the solubility in data set [5] is more than 1800 µg/mL; in data set [15], 1300 µg/mL (≈ 3.08 mM). Besides, the IC50 in data set [6] was more than 20 µM; in [8], 11.2 µM; in data set [10], more than 20 µM; in [14] it was more than 20 µM; in [16], more than 20 µM. The INH was more than 100 µM on Cytochrome P450 3A4, more than 100 µM on Cytochrome P450 2C8, 2.2 µM on Cytochrome P450 2D6 and more than 100 µM at Cytochrome P450 2C9. Moreover, the results for the Vd in [9], in data set [12] and in data set [22] were 14 L/kg, 5.8 L/kg and 26.4 L/kg, respectively. Besides, at Nav1.5, the inhibition at 30 µM came out at 26%. Moreover, the Activity result in data set [17] was “Non-toxic”; in data set [24], 99%. Moreover, the values for the clearance in [19] and in data set [23] were 43.4 mL/min/kg and 23 mL/min/kg, respectively. Moreover, the EC50 in [25] (read-out: EC50) came out at 0.00098 µM.

For `O=S(=O)(Nc1ccc(CC2CC[C@H]([C@@H](O)c3ccccc3)N2)cc1)c1ccc(-c2nc(-c3ccc(C(F)(F)F)cc3)cs2)cc1` (mixture of isomers), the IC50 is 1.52 µM in [10] and 2.79 µM in data set [14]. The compound also registered an Activity in [24] of 104%. In addition, the EC50 in data set [25] (read-out: EC50) turned out to be 1.31 µM.

`O=S(=O)(Nc1ccc(CC2CC[C@@H]([C@@H](O)c3ccccc3)N2)cc1)c1ccc(-c2nc(-c3ccc(C(F)(F)F)cc3)cs2)cc1` (mixture of isomers): the IC50 in data set [10] is 1.78 µM; in data set [14], 3.53 µM. Further, the Activity in [24] turned out to be 89%. In addition, the EC50 in data set [25] (read-out: EC50) turned out to be 2.03 µM.

In the case of `O=S(=O)(Nc1ccc(CC2CC[C@@H]([C@H](O)c3ccccc3)N2)cc1)c1ccc(-c2nc(-c3ccc(C(F)(F)F)cc3)cs2)cc1` (mixture of isomers), the IC50 in data set [10] amounted to 2.15 µM; in data set [14] it was 3.53 µM. Besides, in [24], the Activity stood at 104%. In [25] (read-out: EC50), the EC50 came out at 0.081 µM.

For the compound `O=S(=O)(Nc1ccc(CCNC[C@H](O)c2cccnc2)cc1)c1ccc(-c2nc(-c3ccc(C(F)(F)F)cc3)cs2)cc1`, the Selectivity ratio in the data set listed under Homo sapiens [26] and in the data set listed under Homo sapiens [27] was 1000 throughout. The t1/2 in the data set on Canis familiaris worked out at 14 h. The Vd in data set [9] worked out at 12 L/kg; in data set [12], 23 L/kg; in [22], 6.2 L/kg. This compound also had a half-life in data set [18] of 8.1 h.

On to `CC(Cc1ccc(NS(=O)(=O)c2ccc(-c3nc(-c4ccc(C(F)(F)F)cc4)cs3)cc2)cc1)NC(C)[C@H](O)c1ccccc1` (mixture of isomers), for which, in data set [25], the EC50 entry is recorded as “Not Active”.

With `O=S(=O)(Nc1ccc(C[C@@H]2CC[C@H]([C@H](O)c3ccccc3)N2)cc1)c1ccc(-c2nc(-c3ccc(C(F)(F)F)cc3)cs2)cc1`, the INH on Cytochrome P450 3A4 and on Cytochrome P450 2D6 was more than 50 µM each time. Also, the IC50 in data set [10] stood at 2.19 µM; in data set [14] it was 2.51 µM. Also, the Activity in data set [24] came out at 95%. Further, the EC50 in data set [25] (read-out: EC50) was found to be 0.0041 µM.

For `O=S(=O)(Nc1ccc(CC2CC[C@H]([C@H](O)c3ccccc3)N2)cc1)c1ccc(-c2nc(-c3ccc(C(F)(F)F)cc3)cs2)cc1` (mixture of isomers), the results for the IC50 in data set [10] and in data set [14] were 2.93 µM and 2.18 µM, respectively. For the same compound, the Activity in data set [24] stood at 101%. Besides, the EC50 in data set [25] (read-out: EC50) was found to be 0.015 µM.

For `Nc1ccc(C[C@@H]2CC[C@H]([C@H](O)c3ccccc3)N2)cc1`, the Activity result in [28] and in [29] was “Non-toxic” in each case.

Regarding `O=S(=O)(Nc1ccc(C[C@H]2CC[C@H]([C@H](O)c3ccccc3)N2)cc1)c1ccc(-c2nc(-c3ccc(C(F)(F)F)cc3)cs2)cc1`, the INH at Cytochrome P450 3A4 and at Cytochrome P450 2D6 was more than 50 µM each time. For the same compound, the IC50 came to 0.242 µM in data set [10] and 0.297 µM in [14]. In addition, in [24], the Activity was determined as 76%. In [25] (read-out: EC50), the EC50 was 0.083 µM.

As to `O=S(=O)(Nc1ccc(CCNC[C@H](O)c2ccccc2)cc1)c1ccc(-c2nc(-c3ccc(C(F)(F)F)cc3)cs2)cc1`, the IC50 came out at 1.04 µM in [10] and 0.78 µM in [14]. The Activity in [24] stood at 95%. Moreover, the EC50 in data set [25] (read-out: EC50) was determined as 0.011 µM.

For the origin of these results see ChEMBL document CHEMBL1681775, “Design of a novel pyrrolidine scaffold utilized in the discovery of potent and selective human β3 adrenergic receptor agonists” (Bioorg Med Chem Lett, 2011).
